Assay results from different studies.
Protocols differ between the studies behind these lines.
Target: Ribosomal protein S6 kinase beta-1 (RPS6KB1, Homo sapiens, UniProt P23443)

`O=S(=O)(NCCNC/C=C/c1ccc(Br)cc1)c1cccc2cnccc12` gave a remaining signal of 25.6% (cell-free assay; 0.5 µM).
The inhibition of `Cn1cncc1C1=CN(c2ncnc3[nH]cnc23)CCS1` is reported as 14% (enzyme activity, inhibitor, radiometric; 50 nM).
The remaining binding of `CCOCCn1cc(C(=O)Nc2ccc(-n3nc(-c4cccnc4)cc3C(F)(F)F)cn2)ccc1=O` is reported as 97% (cell-free assay, competition with immobilised ligand; 1 µM).
With `Nc1ncnc2occ(-c3ccc(NC(=O)Nc4cc(C(F)(F)F)ccc4F)cc3)c12` the remaining signal was 0.1% (cell-free assay, inhibitor; 20 µM).
`COc1cc(/C=C/C(=O)CC(=O)/C=C/c2ccc(O)c(OC)c2)ccc1O` gave an activity vs control of 46% (enzyme activity, inhibitor; 1 µM).
`Oc1cccc(-c2nc(N3CCOCC3)c3oc4ncccc4c3n2)c1` gave a remaining signal of 106% (cell-free assay; 0.5 µM).
The remaining binding of `CC(=O)c1c(NS(C)(=O)=O)c2cc(-c3ccc(Cl)cc3)c(-c3ccc(Cl)cc3Cl)nc2n(C)c1=O` is reported as 95% (cell-free assay, competition with immobilised ligand; 1 µM).
For `C=CC(=O)Nc1cc(Nc2nccc(Nc3cc(Cl)c(F)cc3C(C)(C)O)n2)c(OC)cc1N1CC[C@@H](N(C)C)C1`, the inhibition was -3% (enzyme activity, inhibitor; 1 µM).
`O=C1Nc2ccc(Cl)cc2C1=Cc1cc(Cl)c(O)c(Cl)c1` gave a remaining signal of 91% (cell-free assay; 0.5 µM).
`CNc1cccc2cc(C(=O)Nc3ccc(C(=O)O)cc3)c(=O)[nH]c12` has an inhibition of 9% (enzyme activity, inhibitor; 10 µM).
For `CNCc1ccccc1-c1csc([C@@H](C)Nc2nc(C)nc3cc(OC)c(OC)cc23)c1`, the remaining binding was 86% (cell-free assay, competition with immobilised ligand; 1 µM).
For `COc1cc2ncnc(Nc3ccc(Oc4ccccc4)cc3C)c2cc1OC`, the inhibition was -2% (enzyme activity, inhibitor; 1 µM).
The activity vs control of `CC(C)c1ccc(NC(=O)c2cccs2)c(-c2nc3ccccc3[nH]c2=O)c1` is reported as 93% (enzyme activity, inhibitor; 1 µM).
With `c1ccc(N2CCN(Cc3nc4ccccc4[nH]3)CC2)nc1` the remaining binding was 97% (binding, competition with immobilised ligand; 1 µM).
With `COc1ccc(COc2ccc(Cc3cnc(N)nc3N)cc2OC)cc1` the remaining signal was 89.5% (cell-free assay; 0.5 µM).
For `CN([C@@H]1CCc2c(CC(=O)O)c3ccccc3n2C1)S(=O)(=O)c1ccc(F)cc1`, the remaining binding was 100% (cell-free assay, competition with immobilised ligand; 1 µM).
For `CCN(CC)CCNC(=O)c1c(C)[nH]c(/C=C2\C(=O)Nc3ccc(F)cc32)c1C`, the inhibition was 30% (enzyme activity, inhibitor; 0.3 µM).
`N#Cc1ccc(Nc2ccc3[nH]c(=O)[nH]c3c2)c(Cl)c1` gave a remaining binding of 100% (cell-free assay, competition with immobilised ligand; 1 µM).
For `CN(C)C1CCN(CC#Cc2nn(C3CCCC3)c3nc(NCc4ccccc4)ncc23)C1` (stereo not shown), the inhibition was 10% (enzyme activity, inhibitor, FRET; 10 µM).
